Source: ChEMBL document CHEMBL3271960, “7-Aza analogs of the analgetic agent azabicyclane. Synthesis and pharmacologic analysis” (J Med Chem, 1976)
The source made the active and inactive calls. No cut-off for these calls is given here.

Key:
[1] = system: Mus musculus; assay: Analgesic activity in sc dosed Swiss-Webster Royal Hart mouse after 30 mins by Haffner tail clamp test; format: functional; settings: 0.5 h
[2] = system: Mus musculus; assay: Antidiarrheal activity in Swiss-Webster Royal Hart mouse assessed as decrease in colonic propulsive motility at 10 mg/kg, ip; format: functional, organism-based; parameters: dose 10 mg/kg
[3] = system: Mus musculus; assay: Analgesic activity in Swiss-Webster Royal Hart mouse at 20 to 100 mg/kg, po administered as aqueous solution by phenylquinone-induced writhing test; format: functional, organism-based
Summary of the method: (§1)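 Male Swiss-Webster Royal Hart mice, groups of ten per dose level, doses up to 300 mg/kg per group. Water-soluble salts were given po or ip as aqueous solutions. Analgesia was tested by Haffner tail clamp and phenylquinone-induced writhing, anti-diarrheal effect as colonic propulsive motility, plus general behaviour observation.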

[4] = system: Mus musculus; assay: Convulsant activity in Swiss-Webster Royal Hart mouse at 30 to 100 mg/kg, ip administered as aqueous solution; format: ADME, organism-based; parameters: dose 30-100 mg/kg, route intraperitoneal; settings: in vivo; summary of the method: as §1
[5] = system: Mus musculus; assay: Analgesic activity in Swiss-Webster Royal Hart mouse at 20 to 100 mg/kg, po administered as solution in 30% aqueous propylene glycol by Haffner tail clamp test; format: functional, organism-based
Summary of the method: (§2)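 Male Swiss-Webster Royal Hart mice, ten per dose level, doses up to 300 mg/kg per group. Salt was dissolved in 30% aqueous propylene glycol and dosed po or ip. Analgesia was tested by Haffner tail clamp and phenylquinone-induced writhing, anti-diarrheal effect as colonic propulsive motility.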

[6] = system: Mus musculus; assay: Antidiarrheal activity in Swiss-Webster Royal Hart mouse assessed as colonic propulsive motility at 20 to 100 mg/kg, po administered as solution in 30% aqueous propylene glycol; format: functional, organism-based; summary of the method: as §2
[7] = system: Mus musculus; assay: Antidiarrheal activity in Swiss-Webster Royal Hart mouse assessed as colonic propulsive motility at 20 to 100 mg/kg, po administered as aqueous solution; format: functional, organism-based; summary of the method: as §1
[8] = system: Mus musculus; assay: Analgesic activity in Swiss-Webster Royal Hart mouse at 20 to 100 mg/kg, po administered as solution in 30% aqueous propylene glycol by phenylquinone-induced writhing test; format: functional, organism-based; summary of the method: as §2
[9] = system: Mus musculus; assay: Analgesic activity in Swiss-Webster Royal Hart mouse at 20 to 100 mg/kg, po administered as aqueous solution by Haffner tail clamp test; format: functional, organism-based; summary of the method: as §1
[10] = Dissociation constant, pKa of the compound; format: physicochemical
Summary of the method: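 Apparent pKa* measured in 66% aqueous dimethylformamide at 30° by potentiometric titration of monoperchlorate salts with 0.1 M NaOH, with pH recorded via a combination electrode on a recording titrator.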

[11] = system: Mus musculus; assay: Convulsant activity in Swiss-Webster Royal Hart mouse at 100 to 300 mg/kg, ip administered as aqueous solution; format: ADME, organism-based; parameters: dose 100-300 mg/kg, route intraperitoneal; settings: in vivo; summary of the method: as §1

SMILES | ED50 [1] | inhibition [2] | Activity [3] | Activity [4] | Activity [5] | Activity [6] | Activity [7] | Activity [8] | Activity [9] | pKa [10] | Activity [11]
CO[C@]1(c2ccccc2)[C@@H]2CCC[C@H]1CN(C)C2 | 3.9 mg/kg | Active |  |  |  |  |  |  |  |  | 
CC1(C)C2CCC1(CS(=O)(=O)O)C(=O)C2.CN1C[C@H]2CN(C)C[C@H](C1)[C@@]2(O)c1ccccc1 |  |  | inactive | Toxic | inactive | inactive | inactive | inactive | inactive | 11.7 | 
COC1(c2ccccc2)C2CN(C)CC1CN(C)C2 (stereo not given) |  |  | inactive |  | inactive | inactive | inactive | inactive | inactive | 11.7 | 
CCC(=O)OC1(c2ccccc2)C2CN(C)CC1CN(C)C2.CS(=O)(=O)O (stereo not given) |  |  | inactive |  | inactive | inactive | inactive | inactive | inactive | 11 | Toxic
